CHRM5 antagonist: blocks acetylcholine activation of human M5 receptor | inhibition, % at 3 µM | CHO-hM5 cells, Fluo-8 calcium fluorescence, ACh EC80 | 360,000 compounds, 0.59% hits | AID 624040;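 active = inhibition above a per-plate cutoff, the mean of that plate's test compounds plus 3 SD, cut at about 27% in these data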
CHRM5 PAM: positive allosteric modulators of human muscarinic M5 receptor | P08912 | CHO-K1 hM5, Fluo-8 calcium, ACh EC20 PAM; 0% = ACh EC20, 100% = ACh EC100 | activation, % at 3 µM | 360,000 compounds, 0.3% hits | AID 624038;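 active = activation above the run cutoff, the mean activation of all test compounds plus 3 SD, cut at about 18% in these data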
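Probe or stimulus: acetylcholine, EC20 level; Assay system: human M5 receptor in CHO-K1 cells; Schedule: compound preincubation 140 s before EC20 acetylcholine addition; Technique: intracellular calcium via Fluo-8 fluorescence; Dosing: single-point, 3 µM nominal; Read-out basis: percent activation from peak-over-basal fluorescence ratio, scaled EC20-to-EC100 acetylcholine; Repeats: one well per compound, no replicates.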
CHRM4 agonist: agonists of human muscarinic M4 receptor (CHRM4) | P08173 | CHO-K1 hM4/Gqi5, Fluo-8 calcium fluorescence; vehicle 0%, full acetylcholine response 100% | activation, % at 3 µM | 360,000 compounds, 0.14% hits | AID 624127;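 active = activation above the run mean over all test wells plus 3 SD, cut at about 32% in these data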;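 note: peak over basal fluorescence ratio per well then scaled between controls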
Target sequence (P08173 whole entry, looked up): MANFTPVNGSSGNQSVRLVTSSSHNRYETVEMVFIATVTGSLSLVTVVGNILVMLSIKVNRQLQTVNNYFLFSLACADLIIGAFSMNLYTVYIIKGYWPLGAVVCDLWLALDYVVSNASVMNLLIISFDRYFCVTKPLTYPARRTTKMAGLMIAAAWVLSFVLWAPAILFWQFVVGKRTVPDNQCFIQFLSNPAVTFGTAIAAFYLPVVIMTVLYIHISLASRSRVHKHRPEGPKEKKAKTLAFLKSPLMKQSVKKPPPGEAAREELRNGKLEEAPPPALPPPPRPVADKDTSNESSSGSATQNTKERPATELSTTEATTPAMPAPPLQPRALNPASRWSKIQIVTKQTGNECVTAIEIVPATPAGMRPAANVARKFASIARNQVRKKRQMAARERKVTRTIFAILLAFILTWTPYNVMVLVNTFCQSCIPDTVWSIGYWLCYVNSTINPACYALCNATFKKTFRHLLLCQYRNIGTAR
M4 PAM: CHRM4 positive allosteric modulation | AID 624126 | P08173 | 360,000 compounds, 0.4% hits | CHO-K1 hM4/Gqi5, Fluo-8 calcium fluorescence, ACh EC20; 0% = ACh EC20, 100% = maximal ACh | activation, % at 3 µM;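 active = activation above its plate's cutoff, the mean activation of sample wells plus 3 SD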
M5 ag: agonists of human muscarinic M5 receptor (CHRM5); P08912; 360,000 compounds, 0.19% hits; activation, % at 3 µM; AID 624037; CHO-K1 hM5 cells, Fluo-8 calcium fluorescence; 0% DMSO wells, 100% maximal acetylcholine response;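 active = activation above the run's mean over test compounds plus 3 SD, cut at about 23% in these data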;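 note: signal is peak over basal fluorescence ratio across the kinetic read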
M4 antag: CHRM4 antagonism in calcium assay; P08173; CHO-hM4 cells, ACh EC80, Fluo-8 calcium fluorescence; inhibition, % at 3 µM; 360,000 compounds, 0.73% hits; AID 624125;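 active = inhibition above its plate's cutoff, the mean inhibition of sample wells plus 3 SD, cut at about 27% in these data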
Hits are given with their value; 0 = inactive. Hits are enriched below; roughly 1.8% of the tested compounds scored in any of these assays.

SMILES	CHRM5 antagonist	CHRM5 PAM	CHRM4 agonist	M4 PAM	M5 ag	M4 antag
COc1c(F)c(F)c(C(=O)Nc2ccccc2N2CCN(C(=O)C(C)C)CC2)c(F)c1F	0	31	0	0	0	0
Cc1ccc(N(Cc2cc3ccc(C)cc3[nH]c2=O)S(C)(=O)=O)c(C)c1	0	0	0	0	0	0
Cc1cccc(C)c1NC(=O)CN(C)C(=O)c1ccc2c(=O)n3c(nc2c1)CCC3	0	0	0	0	0	0
Cc1cc(Cl)ccc1OCC(=O)NCc1ccncc1	0	0	0	0	0	0
COCCNc1nc(NCc2cccs2)nc2ccsc12	81.1	0	158.7	0	95.7	91.7
CCN1CCN(C2=CC3=CC(=C(C#N)C#N)CCC3CC2)CC1 (stereo unspecified)	59	0	270	0	222	58
COc1ccncc1-c1ccc(C2=CC(=O)CC(C)(C)C2=O)cc1	0	0	0	0	0	0
COc1cc(/C=C2\SC(=Nc3ccc(Cl)c(C(=O)O)c3)NC2=O)c(Br)c(Br)c1O	42.6	0	50.9	0	190.3	0
Nc1c(C(=O)NCc2ccc3c(c2)OCO3)nnn1Cc1ccc(Br)cc1	0	0	0	0	30.1	0
CCOC(=O)c1c(NC(=O)COC(=O)CCOc2ccc(C)cc2)sc(C(=O)N(C)C)c1C	0	19	0	0	0	0
CC1=CC(C)(C)N(C(=O)c2ccccc2)c2ccc(C)cc21	0	0	0	0	23.4	0
CC(=NNC(=S)N1CCN(c2ccccn2)CC1)c1ccccn1	0	0	0	0	0	0
CC1(C(=O)NCc2ccco2)Cc2c(-c3cccc(C(F)(F)F)c3)ccnc2O1 (stereo unspecified)	0	0	0	0	0	0
CCOc1cc(CC(=O)N[C@@H](CC(C)C)c2ccccc2N2CCCCC2)ccc1C(=O)O	0	0	0	0	0	0
O=C(NNC(=O)c1ccccc1Cl)c1ccc(-n2cncn2)c([N+](=O)[O-])c1	0	0	0	0	0	0
O=C(CN1CCCC1)N1c2ccccc2C=Cc2ccccc21	49	0	0	0	0	51
Cc1ccc(S(=O)(=O)N2CCCCC2)cc1NC(=O)CSc1nncn1-c1ccccc1	0	23	0	0	0	0
COc1cccc(NC(=O)Cn2nnc(C(=O)NCc3ccc4c(c3)OCO4)c2N)c1	0	22.1	0	0	0	0
CCOCc1cc(CN2CCCC(CNC(=O)c3ccco3)C2)ccc1OC (stereo unspecified)	0	0	0	0	0	0
CC(C)(C)n1nnnc1C(c1cccs1)N1CCN(C/C=C/c2ccccc2)CC1 (stereo unspecified)	27.6	0	0	0	0	0
Cc1nnc(SCc2nnc(-c3cccs3)o2)n1Cc1ccccc1	0	0	0	0	0	0
CC(C)C1C(=O)N(Cc2cn(CCC3OCCO3)nn2)CCS(=O)(=O)N1Cc1ccc(-c2ccccc2Cl)cc1 (stereo unspecified)	0	0	0	0	0	0
Cc1ccccc1C(=O)NCCCNC(=O)c1ccccc1C	0	0	0	0	0	0
Cc1ccc(NS(=O)(=O)c2cc(Br)cnc2N)cc1C	100	0	0	0	0	97
CC(=O)Nc1ccc(OCC(O)Cn2cncn2)cc1 (stereo unspecified)	0	0	0	0	0	0
SMILES	CHRM5 antagonist	CHRM5 PAM	CHRM4 agonist	M4 PAM	M5 ag	M4 antag
COc1cc2c(cc1OC)CN(C(=O)CNS(=O)(=O)c1ccc(C)c(C)c1)CC2	0	23.2	0	29.8	0	0
CCc1nn(CC(=O)NC(C)CCc2ccccc2)c(=O)c2cc3cc(F)ccc3n12 (stereo unspecified)	0	0	0	0	0	0
O=C(Nc1ccccc1)Nc1ccc(F)c([N+](=O)[O-])c1	27	0	0	0	0	0
COc1ccc(Br)cc1/C=N/n1nnnc1N	0	0	0	0	0	0
CCOc1ccc2c(c1)c(N=O)c(O)n2C	0	20	0	0	0	0
CCOC(=O)[C@]12CCC=C1N(CCC1=CCCCC1)C(=O)[C@H](CC(=O)NCCCCc1ccccc1)C2	0	0	0	0	0	0
C=CCC[C@@H](Cc1ccc(F)cc1)C(=O)OC[C@@H]1CCCN1C(=O)[C@H](CC=C)CC(=O)N[C@H](CO)Cc1ccccc1	0	0	0	0	0	0
CCOC(=O)C(C(=O)Nc1ccccc1)C1CCCCC1 (stereo unspecified)	0	0	0	0	0	0
CCN1/C(=c2/s/c(=C3/C(=O)N(c4ccccc4)N=C3C)n(CC)c2=O)C=Cc2ccccc21	0	0	0	0	0	0
O=C(COc1ccccc1)Nc1cccc(-c2nc3cc4ccccc4cc3[nH]2)c1	0	0	0	0	0	30
O=C1/C(=C\c2cc([N+](=O)[O-])ccc2O)SC(=S)N1Cc1ccc(Cl)cc1	28.5	0	0	0	0	30.0
Cc1cc(NC(=O)c2cc([N+](=O)[O-])cc([N+](=O)[O-])c2)no1	0	0	0	15	0	0
CNC(=O)Nc1ccccc1C(=O)NCc1ccccc1	0	0	0	0	0	87
O=C(CN1CCCC(O)C1)N1c2ccccc2Sc2ccc(C(F)(F)F)cc21 (stereo unspecified)	41	0	0	0	0	65
Cc1ccccc1C(OCCN(C)C)c1ccccc1 (stereo unspecified)	92	0	0	0	0	62
NS(=O)(=O)c1cccc(NC(=O)CSc2nc3ccccc3c(=O)n2CC2CCCO2)c1 (stereo unspecified)	0	0	0	0	0	0
COc1ccc(NS(=O)(=O)c2ccc(-c3coc(C)n3)cc2)cc1	0	0	0	0	0	0
FC(F)(F)Sc1ccc(NC(=S)NCc2ccccc2)cc1	28	0	0	0	0	0
C=CCC1(C)C(=O)N(c2ccccc2)c2ccccc21 (stereo unspecified)	0	0	0	0	0	0
OCCN1CCN(CCCN2c3ccccc3Sc3ccc(Cl)cc32)CC1	34	0	0	0	0	98
COc1ccc(/C=C/C(=O)NCC(=O)N/N=C(/CCC(=O)O)c2ccccc2)cc1	0	0	0	0	0	30
c1ccc(OCc2noc(CN3CC[C@@H]4CCCC[C@H]4C3)n2)cc1	0	22	0	0	0	0
CC[C@]12c3[nH]c4ccc(Cl)cc4c3CCN1C(=O)[C@@H](CC(=O)NCc1ccc(OC)c(OC)c1)C[C@@H]2C(=O)N1CCN(C(=O)C2CC2)CC1	0	0	0	0	0	0
C=CCn1c(C(C)n2c(-c3cnccn3)nc3ccccc32)nc2ccccc21 (stereo unspecified)	0	0	0	0	0	0
COc1cccc2sc(Nc3nc(-c4ccccn4)cs3)nc12	30	0	0	0	0	37
